Reference: ChEMBL document CHEMBL3244146, “Pyranenamines: a new series of antiallergic compounds” (1979)

Each molecule was assayed on Rattus norvegicus (assay: Antiallergic activity in iv dosed rat assessed as inhibition of egg albumin-induced passive cutaneous anaphylaxis treated for 30 secs followed by egg albumin-challenge measured after 30 mins). Conditions: 0.5 h, read-out: ID50 (the source's name).
Format: functional

Row | Structure (SMILES) | ED50 [mg/kg]
1 | CC(=O)C1=C(O)/C(=C(\C)Nc2ccc(S)cc2)C(=O)OC1=O | 1.9
2 | CC(=O)C1=C(O)/C(=C(\C)Nc2ccc(NS(N)(=O)=O)cc2)C(=O)OC1=O | 0.3
3 | CC(=O)C1=C(O)/C(=C(\C)Nc2ccccc2O)C(=O)OC1=O | 2.8
4 | CC(=O)C1=C(O)/C(=C(\C)Nc2cccc(NC(=N)N)c2)C(=O)OC1=O.O=[N+]([O-])O | 0.9
5 | CCCCCC(=O)c1c(O)oc(=O)c(C(=O)CCCCC)c1O | 6
6 | CC(=O)C1=C(O)/C(=C(\C)Nc2cc(O)c(O)c(O)c2)C(=O)OC1=O | 0.4
7 | CC(=O)CCC(=O)Nc1cccc(N/C(C)=C2\C(=O)OC(=O)C(C(C)=O)=C2O)c1 | 0.4
8 | CC(=O)C1=C(O)/C(=C(\C)Nc2ccc(OCC(=O)O)cc2)C(=O)OC1=O | 0.5
9 | CC(=O)C1=C(O)/C(=C(\C)Nc2cccc(N)c2)C(=O)OC1=O | 0.3
10 | CCC(=O)Nc1ccc(N/C(C)=C2\C(=O)OC(=O)C(C(C)=O)=C2O)cc1 | 1.6
11 | CCOC(=O)Nc1cc(NC(=O)OCC)cc(N/C(C)=C2\C(=O)OC(=O)C(C(C)=O)=C2O)c1 | 0.25
12 | CC(=O)c1c(O)oc(=O)c(C(C)=O)c1O | 14
13 | CC(=O)C1=C(O)/C(=C(\C)Nc2cccc(O)c2)C(=O)OC1=O | 1.6
14 | CCOC(=O)Nc1cccc(N/C(C)=C2\C(=O)OC(=O)C(C(C)=O)=C2O)c1 | 0.4
15 | CC(=O)C1=C(O)/C(=C(\C)Nc2ccccc2N)C(=O)OC1=O | 27.5
16 | CCCCCC(=O)Oc1ccc(N/C(C)=C2\C(=O)OC(=O)C(C(C)=O)=C2O)cc1 | 12.1
17 | CCCC(=O)Oc1ccc(N/C(C)=C2\C(=O)OC(=O)C(C(C)=O)=C2O)cc1 | 1.5

These molecules were tested on Rattus norvegicus (assay: Antiallergic activity in rat assessed as inhibition of egg albumin-induced passive cutaneous anaphylaxis at 25 mg/kg, po treated for 15 mins followed by egg albumin-challenge measured after 30 mins relative to control). Conditions: not given.
Format: functional
How it was run: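 Oral PCA in rats: intradermal antiserum at four back sites (dose giving ~12×12 mm wheal), compound po 48 h later, 15 min before iv challenge with 0.5 mL saline containing 5 mg Evans blue plus 5 mg egg albumin; skin bluing read 30 min after challenge on two axes per wheal; six rats per dose versus ≥6 vehicle controls; percent inhibition from mean wheal size, one-sided t test.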

Row | Structure (SMILES) | inhibition in vivo at 25 mg/kg [%]
18 | CC(=O)C1=C(O)/C(=C(\C)Nc2ccc(NC(N)=O)cc2)C(=O)OC1=O | -17
19 | CC(=O)C1=C(O)/C(=C(\C)Nc2ccccc2NC=O)C(=O)OC1=O | 31
20 | CC(=O)C1=C(O)/C(=C(\C)Nc2ccc(NS(N)(=O)=O)cc2)C(=O)OC1=O | 10
21 | CC(=O)C1=C(O)/C(=C(\C)Nc2ccccc2O)C(=O)OC1=O | -12
22 | CC(=O)C1=C(O)/C(=C(\C)Nc2cccc(NS(N)(=O)=O)c2)C(=O)OC1=O | 13
23 | CC(=O)C1=C(O)/C(=C(\C)Nc2cccc(NC(=O)C(C)C)c2)C(=O)OC1=O | 46
24 | CC(=O)C1=C(O)/C(=C(\C)Nc2ccc(N)cc2)C(=O)OC1=O | 23
25 | CC(=O)C1=C(O)/C(=C(\C)Nc2cccc(NC(=N)N)c2)C(=O)OC1=O.O=[N+]([O-])O | -7
26 | CC(=O)C1=C(O)/C(=C(\C)Nc2cccc(NC(N)=O)c2)C(=O)OC1=O | 6
27 | CC(=O)C1=C(O)/C(=C(\C)Nc2cc(O)c(O)c(O)c2)C(=O)OC1=O | -3
28 | CC(=O)Nc1ccc(O)c(N/C(C)=C2\C(=O)OC(=O)C(C(C)=O)=C2O)c1 | 4
29 | CC(=O)C1=C(O)/C(=C(\C)Nc2ccc(OCC(=O)O)cc2)C(=O)OC1=O | 2
30 | CC(=O)C1=C(O)/C(=C(\C)Nc2ccc(NC=O)cc2)C(=O)OC1=O | -6
31 | CCOC(=O)Nc1cc(NC(=O)OCC)cc(N/C(C)=C2\C(=O)OC(=O)C(C(C)=O)=C2O)c1 | -18
32 | CC(=O)C1=C(O)/C(=C(\C)Nc2cccc(O)c2)C(=O)OC1=O | 0
33 | CCCCC(=O)Oc1ccc(N/C(C)=C2\C(=O)OC(=O)C(C(C)=O)=C2O)cc1 | 36

What follows are molecules tested on Rattus norvegicus (assay: Antiallergic activity in rat assessed as inhibition of egg albumin-induced passive cutaneous anaphylaxis at 0.5 mg/kg, iv treated for 30 secs followed by egg albumin-challenge measured after 30 mins relative to control). Conditions: 0.5 h.
Format: functional

Row | Structure (SMILES) | inhibition in vivo at 0.5 mg/kg [%]
34 | CNC(=O)c1cc(N/C(C)=C2\C(=O)OC(=O)C(C(C)=O)=C2O)ccc1O | 38
35 | CC(=O)C1=C(O)/C(=C(\C)Nc2cccc(NS(C)(=O)=O)c2)C(=O)OC1=O | 28
36 | CC(=O)C1=C(O)/C(=C(\C)Nc2ccc(NC(N)=O)cc2)C(=O)OC1=O | 38
37 | CC(=O)C1=C(O)/C(=C(\C)Nc2ccccc2NC=O)C(=O)OC1=O | 52
38 | CC(=O)C1=C(O)/C(=C(\C)Nc2ccc(OC(=O)NC3C=CC=CC=C3)cc2)C(=O)OC1=O | 22
39 | CC(=O)C1=C(O)/C(=C(\C)Nc2ccc(S(N)(=O)=O)cc2)C(=O)OC1=O | 12
40 | CC(=O)C1=C(O)/C(=C(\C)Nc2cccc(C(N)=O)c2)C(=O)OC1=O | -16
41 | CC(=O)Nc1ccccc1N/C(C)=C1\C(=O)OC(=O)C(C(C)=O)=C1O | -12
42 | CC(=O)C1=C(O)/C(=C(\C)Nc2cccc(NS(N)(=O)=O)c2)C(=O)OC1=O | 45
43 | CC(=O)C1=C(O)/C(=C(\C)Nc2cccc(NC(=O)C(C)C)c2)C(=O)OC1=O | 72
44 | CC(=O)C1=C(O)/C(=C(\C)Nc2cccc(NC(=N)NS(=O)(=O)c3ccc(C)cc3)c2)C(=O)OC1=O | 2
45 | CC(=O)C1=C(O)/C(=C(\C)Nc2cccc(C(=O)NC3C(=O)NC(=O)NC3=O)c2)C(=O)OC1=O | 39
46 | COc1ccc(N/C(C)=C2\C(=O)OC(=O)C(C(C)=O)=C2O)cc1NC(C)=O | 27
47 | CC(=O)C1=C(O)/C(=C(\C)Nc2ccc(N)cc2)C(=O)OC1=O | 58
48 | CNc1cc(N/C(C)=C2\C(=O)OC(=O)C(C(C)=O)=C2O)ccc1O | -6
49 | CC(=O)C1=C(O)/C(=C(\C)Nc2cccc(NC(N)=O)c2)C(=O)OC1=O | 45
50 | CC(=O)NCc1cc(N/C(C)=C2\C(=O)OC(=O)C(C(C)=O)=C2O)ccc1O | 1
51 | CC(=O)C1=C(O)/C(=C(\C)Nc2cc(NS(=O)(=O)c3ccccc3)cc(NS(=O)(=O)c3ccccc3)c2)C(=O)OC1=O | -9
52 | CC(=O)Nc1ccc(O)c(N/C(C)=C2\C(=O)OC(=O)C(C(C)=O)=C2O)c1 | 40
53 | CC(=O)C1=C(O)/C(=C(\C)N2CCOCC2)C(=O)OC1=O | 2
54 | CC(=O)C1=C(O)/C(=C(\C)Nc2cc(C(F)(F)F)cc(C(F)(F)F)c2)C(=O)OC1=O | 14
55 | CC(=O)C1=C(O)/C(=C(\C)Nc2cccc(N3C(=O)CCC3=O)c2)C(=O)OC1=O | 22

Row | Structure (SMILES) | inhibition in vivo at 0.5 mg/kg [%]
56 | CNc1cccc(N/C(C)=C2\C(=O)OC(=O)C(C(C)=O)=C2O)c1 | -8
57 | CNC(=O)c1cccc(N/C(C)=C2\C(=O)OC(=O)C(C(C)=O)=C2O)c1 | 24
58 | CCNC(=O)c1cccc(N/C(C)=C2\C(=O)OC(=O)C(C(C)=O)=C2O)c1 | -4
59 | CC(=O)C1=C(O)/C(=C(\C)Nc2ccc(NC=O)cc2)C(=O)OC1=O | 49
60 | CC(=O)NCc1cccc(N/C(C)=C2\C(=O)OC(=O)C(C(C)=O)=C2O)c1 | 4
61 | CCCCCCC(=O)Oc1ccc(N/C(C)=C2\C(=O)OC(=O)C(C(C)=O)=C2O)cc1 | 21
62 | CC(=O)C1=C(O)/C(=C(\C)Nc2ccc(NS(=O)(=O)c3ccccc3)cc2)C(=O)OC1=O | 4
63 | CCC(=O)Oc1ccc(N/C(C)=C2\C(=O)OC(=O)C(C(C)=O)=C2O)cc1 | 16
64 | CC(=O)C1=C(O)/C(=C(\C)Nc2cccc(NC=O)c2)C(=O)OC1=O | 22
65 | CC(=O)Oc1ccc(N/C(C)=C2\C(=O)OC(=O)C(C(C)=O)=C2O)cc1 | 41
66 | CC(=O)C1=C(O)/C(=C(\C)Nc2ccc3oc(C)nc3c2)C(=O)OC1=O | 13
67 | CC(=O)C1=C(O)/C(=C(\C)Nc2ccc(O)c(NS(C)(=O)=O)c2)C(=O)OC1=O | 38
68 | CCCC(=O)Nc1cccc(N/C(C)=C2\C(=O)OC(=O)C(C(C)=O)=C2O)c1 | 58
69 | CC(=O)C1=C(O)/C(=C(\C)Nc2cccc(S(N)(=O)=O)c2)C(=O)OC1=O | 45
70 | CC(=O)C1=C(O)/C(=C(\C)Nc2ccc(OC(N)=O)cc2)C(=O)OC1=O | 19
71 | CC(=O)C1=C(O)/C(=C(\C)Nc2c(O)cccc2O)C(=O)OC1=O | -22
72 | CC(=O)C1=C(O)/C(=C(\C)Nc2cccc(OCC(=O)O)c2)C(=O)OC1=O | 6
73 | CC(=O)C1=C(O)/C(=C(\C)Nc2cccc(C(=O)N(C)C)c2)C(=O)OC1=O | 10
74 | CCCCC(=O)Oc1ccc(N/C(C)=C2\C(=O)OC(=O)C(C(C)=O)=C2O)cc1 | 34
75 | CC(=O)C1=C(O)/C(=C(\C)Nc2ccc(NS(C)(=O)=O)cc2)C(=O)OC1=O | 20
76 | CC(=O)C1=C(O)/C(=C(\C)Nc2ccc(Br)cc2)C(=O)OC1=O | 0
77 | CC(=O)C1=C(O)/C(=C(\C)Nc2ccc(OC(=O)C(C)(C)C)cc2)C(=O)OC1=O | 3
